Assay outcomes from PubChem BioAssay.
M5 PAM – CHRM5 positive allosteric modulation | CHO-K1 hM5, Fluo-8 calcium, ACh EC20 PAM; 0% = ACh EC20, 100% = ACh EC100 | activation, % at 3 µM | 360,000 tested, 0.3% active;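 active = activation above the run cutoff, the mean activation of all test compounds plus 3 SD, cut at about 18% in these data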
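Measured by: Fluo-8 calcium fluorescence; material: human M5 receptor in CHO-K1 cells; schedule: Post-acetylcholine fluorescence recording 140 s; benchmarks: low control EC20 acetylcholine (0%), high control EC100 acetylcholine (100%); read-out: Max/basal fluorescence ratio as % of EC20–EC100 ACh window; compound: single dose, 3 µM nominal final test concentration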
CHRM5 antagonist – antagonists of human muscarinic M5 receptor (CHRM5). P08912. CHO-hM5 cells, Fluo-8 calcium fluorescence, ACh EC80. 360,000 tested, 0.59% active. inhibition, % at 3 µM;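 active = inhibition above a per-plate cutoff, the mean of that plate's test compounds plus 3 SD, cut at about 27% in these data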;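 note: 0% = acetylcholine EC80 with DMSO and 100% = DMSO without agonist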
CHRM4 agonist – CHRM4 agonism in calcium assay; P08173; CHO-K1 hM4/Gqi5, Fluo-8 calcium fluorescence; vehicle 0%, full acetylcholine response 100%; activation, % at 3 µM; 360,000 tested, 0.14% active;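 active = activation above the run mean over all test wells plus 3 SD, cut at about 32% in these data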;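 note: peak over basal fluorescence ratio per well then scaled between controls; 0% = DMSO wells and 100% = acetylcholine at EC100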
Target sequence (P08173 whole entry, looked up): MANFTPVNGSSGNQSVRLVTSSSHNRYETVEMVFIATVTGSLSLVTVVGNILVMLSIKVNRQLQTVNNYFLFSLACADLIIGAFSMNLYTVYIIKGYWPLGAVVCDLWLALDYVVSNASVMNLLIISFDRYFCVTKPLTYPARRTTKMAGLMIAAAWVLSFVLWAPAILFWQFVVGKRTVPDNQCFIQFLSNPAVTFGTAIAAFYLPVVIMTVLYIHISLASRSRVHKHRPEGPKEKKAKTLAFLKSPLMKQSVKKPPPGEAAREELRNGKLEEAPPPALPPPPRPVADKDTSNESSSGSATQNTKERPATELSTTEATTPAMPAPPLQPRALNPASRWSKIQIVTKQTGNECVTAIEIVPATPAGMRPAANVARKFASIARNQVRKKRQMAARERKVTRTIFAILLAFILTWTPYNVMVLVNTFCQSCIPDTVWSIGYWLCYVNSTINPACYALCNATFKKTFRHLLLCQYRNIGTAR
M5 ag – CHRM5 agonism in calcium assay. CHO-K1 hM5 cells, Fluo-8 calcium fluorescence; 0% DMSO wells, 100% maximal acetylcholine response. activation, % at 3 µM. 360,000 tested, 0.19% active. AID 624037;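 active = activation above the run's mean over test compounds plus 3 SD, cut at about 23% in these data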;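 note: signal is peak over basal fluorescence ratio across the kinetic read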
M4 antag – antagonists of human muscarinic M4 receptor (CHRM4); P08173; CHO-hM4 cells, ACh EC80, Fluo-8 calcium fluorescence; inhibition, % at 3 µM; 360,000 tested, 0.73% active; AID 624125;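 active = inhibition above its plate's cutoff, the mean inhibition of sample wells plus 3 SD, cut at about 27% in these data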;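 note: 0% = acetylcholine EC80 with DMSO and 100% = DMSO without agonist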
M4 PAM – CHRM4 positive allosteric modulation; CHO-K1 hM4/Gqi5, Fluo-8 calcium fluorescence, ACh EC20; 0% = ACh EC20, 100% = maximal ACh; 360,000 tested, 0.4% active; activation, % at 3 µM; P08173;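 active = activation above its plate's cutoff, the mean activation of sample wells plus 3 SD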
Numbers without * were called inactive. The list is not random: actives were taken first. Their share in the collection is about 1.8%.

`CCN1C(=O)/C(=C/c2c(C)nn(C)c2C)SC1=S` gave M5 PAM -7.0, CHRM5 antagonist 10.6, CHRM4 agonist 3.6, M5 ag -5.1, M4 antag 1.9 and M4 PAM 30.5*.
Screening O=C(COC(=O)c1cccs1)NCC1CCCO1 (stereo not given) returned M5 PAM 1.6, CHRM5 antagonist -0.1, CHRM4 agonist 0.4, M5 ag -0.1, M4 antag 9.1 and M4 PAM -2.0.
`Cc1ccc(NC(=O)CN2C(=O)NC3(CCCc4ccccc43)C2=O)cc1S(=O)(=O)N1CCOCC1` (stereo not given) gave M5 PAM -20.0, CHRM5 antagonist 99.7*, CHRM4 agonist 20.1, M5 ag -9.2, M4 antag -6.3 and M4 PAM -10.2.
For Cc1ccc(C(=O)NCCn2cc(SCC(=O)Nc3cc(C)on3)c3ccccc32)cc1 the results were M5 PAM -21.3, CHRM5 antagonist 1.1, CHRM4 agonist 12.9, M5 ag 36.0*, M4 antag -24.8 and M4 PAM -3.7.
`O=C(N/C(=C\c1ccccc1)C(=O)N1CCOCC1)c1cccc(Br)c1` gave M5 PAM -7.6, CHRM5 antagonist 17.3, CHRM4 agonist 4.2, M5 ag -3.7, M4 antag -3.4 and M4 PAM -2.6.
`CCOc1ccccc1NCc1nnc(-c2ccccc2)o1` gave M5 PAM -10.8, CHRM5 antagonist 3.1, CHRM4 agonist 0.0, M5 ag -22.0, M4 antag -7.4 and M4 PAM -10.7.
`O=C1CCc2cc(NS(=O)(=O)c3cc(F)ccc3F)cc3c2N1CC3` gave M5 PAM 1.6, CHRM5 antagonist -2.4, CHRM4 agonist 2.5, M5 ag 2.7, M4 antag -4.6 and M4 PAM 5.0.
For CN1CCN(C(c2ccccc2)c2ccccc2)CC1 the results were M5 PAM -18.5, CHRM5 antagonist 83.2*, CHRM4 agonist 1.9, M5 ag -1.4, M4 antag 56.8* and M4 PAM -18.0.
For CCN(CC)CCNC(=O)c1ccc(NC(=O)c2ccccc2-c2ccc(C(F)(F)F)cc2)cc1 the results were M5 PAM -17.7, CHRM5 antagonist 80.8*, CHRM4 agonist 3.2, M5 ag -6.9, M4 antag 70.8* and M4 PAM -17.4.
`Cc1cc(C(=O)OCC(=O)N2CCOCC2)c2ccccc2n1` gave M5 PAM -4.6, CHRM5 antagonist -4.0, CHRM4 agonist 0.8, M5 ag -2.6, M4 antag -10.4 and M4 PAM 18.6*.
For COc1ccc(C(C)=O)cc1CSc1nc2cc(C(=O)O)ccc2c(=O)n1Cc1ccccc1 the results were M5 PAM 1.5, CHRM5 antagonist 6.9, CHRM4 agonist 1.6, M5 ag 1.0, M4 antag 28.4* and M4 PAM 9.4.
For Cc1cc(C)cc(OCC(=O)NNC(=S)NC(=O)C2CC2)c1 the results were M5 PAM -2.0, CHRM5 antagonist 27.6*, CHRM4 agonist 6.3, M5 ag -3.0, M4 antag 3.9 and M4 PAM 8.5.
Screening Clc1ccc(-c2nc3ccc(Br)cn3c2Cc2ccsc2)cc1 returned M5 PAM 3.5, CHRM5 antagonist -5.5, CHRM4 agonist -0.8, M5 ag -1.7, M4 antag -6.6 and M4 PAM 1.3.
Cc1c(Br)cccc1NC(=O)C1(C)CCN1Cc1ccccc1OC(F)F (stereo not given) was read as M5 PAM -12.7, CHRM5 antagonist 1.8, CHRM4 agonist -0.2, M5 ag -3.3, M4 antag -8.7 and M4 PAM -9.3.
`C1=C(c2ccc(-c3ccccc3)cc2)Nc2ncnn2C1c1ccco1` (stereo not given) gave M5 PAM -34.1, CHRM5 antagonist 16.2, CHRM4 agonist 61.7*, M5 ag 52.5*, M4 antag 27.3* and M4 PAM -16.8.
CCc1ccc(C2C(C#N)=C(N)SC(N)=C2C#N)cc1 was read as M5 PAM -12.8, CHRM5 antagonist 0.3, CHRM4 agonist 45.8*, M5 ag 15.8, M4 antag 0.6 and M4 PAM -13.0.
For NC(=S)NN=Cc1cc(-c2cccc(N)c2)ccn1 the results were M5 PAM 0.3, CHRM5 antagonist -9.9, CHRM4 agonist 1.0, M5 ag 0.7, M4 antag -10.0 and M4 PAM -1.5.
Screening COc1cc(Br)cc(/C=N/NC(=O)Cc2ccc(C(F)(F)F)cc2[N+](=O)[O-])c1O returned M5 PAM -9.2, CHRM5 antagonist 2.8, CHRM4 agonist 0.8, M5 ag -0.1, M4 antag -3.2 and M4 PAM 4.9.
Cc1ccc(NC(=O)CCS(=O)(=O)c2ccc3nc(C)sc3c2)c(C)c1 was read as M5 PAM -1.3, CHRM5 antagonist -1.7, CHRM4 agonist 0.3, M5 ag 1.6, M4 antag -6.6 and M4 PAM 5.0.
`Cc1ccccc1-n1c(O)c(/C=N/N2CCCCC2c2cccnc2)c(=O)[nH]c1=O` (stereo not given) gave M5 PAM 29.5*, CHRM5 antagonist 2.5, CHRM4 agonist 1.4, M5 ag 12.4, M4 antag -5.7 and M4 PAM 24.2*.
For Cc1ccc(S(=O)(=O)NC(=O)C2(C)CCN2C(=O)c2c(C)noc2C)cc1 (stereo not given) the results were M5 PAM 2.3, CHRM5 antagonist 0.0, CHRM4 agonist 0.6, M5 ag 0.3, M4 antag -13.1 and M4 PAM 3.9.
`CC(C)C(=O)Nc1cc2c3c(c1)CCC(=O)N3CCC2` gave M5 PAM 0.8, CHRM5 antagonist 6.1, CHRM4 agonist 0.7, M5 ag -2.6, M4 antag -3.9 and M4 PAM 2.2.
CC(C)c1ccc(CN2CCC(C)(Oc3ccc(Cl)cc3)C2)cc1 (stereo not given) was read as M5 PAM -2.8, CHRM5 antagonist -4.4, CHRM4 agonist 0.0, M5 ag -1.9, M4 antag -3.0 and M4 PAM 0.1.
Screening O=C1NC(=S)N/C1=C\c1ccc(Oc2ccc(C(F)(F)F)cc2[N+](=O)[O-])c(Cl)c1 returned M5 PAM 19.4*, CHRM5 antagonist -9.4, CHRM4 agonist 0.5, M5 ag 3.4, M4 antag 18.4 and M4 PAM 15.1.
`CC1(c2nc3ccccc3[nH]2)CCC2=Nc3ccccc3CN21` (stereo not given) gave M5 PAM -7.8, CHRM5 antagonist 3.8, CHRM4 agonist 0.6, M5 ag -5.6, M4 antag -10.2 and M4 PAM 5.2.
